The target of one data set is CYP3A4 (Homo sapiens, UniProt P08684). In words: Inhibition of CYP3A4 (unknown origin) at 10 uM relative to control. It is filed as ADME. In outline:
(§1)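 Each CYP isoform inhibition assay run with test compound at 10 µM; reported as percent inhibition.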

Data set [1] deals with D(4) dopamine receptor (Homo sapiens) (UniProt P21917). In words: Displacement of [3H]-N-methylspiperone from human dopamine D4 receptor stably expressed in HEK cell membranes at 10 uM incubated for 90 mins under dark condition by scintillation counting analysis relative to control.
Sequence of D(4) dopamine receptor (Homo sapiens) (P21917 whole entry): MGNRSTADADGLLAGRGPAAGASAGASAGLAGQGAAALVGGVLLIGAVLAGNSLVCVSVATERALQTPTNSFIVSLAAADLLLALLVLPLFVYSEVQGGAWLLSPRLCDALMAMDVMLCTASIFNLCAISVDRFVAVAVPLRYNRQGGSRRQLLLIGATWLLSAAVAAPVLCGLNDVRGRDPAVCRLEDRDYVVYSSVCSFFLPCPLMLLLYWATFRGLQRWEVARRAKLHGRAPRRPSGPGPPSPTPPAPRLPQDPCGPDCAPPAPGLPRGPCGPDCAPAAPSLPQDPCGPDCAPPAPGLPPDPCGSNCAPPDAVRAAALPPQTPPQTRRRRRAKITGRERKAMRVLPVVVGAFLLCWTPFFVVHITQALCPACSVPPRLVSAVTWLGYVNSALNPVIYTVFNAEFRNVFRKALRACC
Data set [2] in a line: Fraction unbound in rat plasma. It is filed as ADME, cell-free. The procedure, abridged:
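Free fraction measured in rat plasma.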

The target of data set [3] is Alpha-2B adrenergic receptor (Homo sapiens) (UniProt P18089). In words: Displacement of [3H]-rauwolscine from human adrenergic alpha2B receptor transiently expressed in HEKT cell membranes at 10 uM incubated for 90 mins under dark condition by scintillation counting analysis relative to control.
Sequence of Alpha-2B adrenergic receptor (Homo sapiens) (P18089 whole entry): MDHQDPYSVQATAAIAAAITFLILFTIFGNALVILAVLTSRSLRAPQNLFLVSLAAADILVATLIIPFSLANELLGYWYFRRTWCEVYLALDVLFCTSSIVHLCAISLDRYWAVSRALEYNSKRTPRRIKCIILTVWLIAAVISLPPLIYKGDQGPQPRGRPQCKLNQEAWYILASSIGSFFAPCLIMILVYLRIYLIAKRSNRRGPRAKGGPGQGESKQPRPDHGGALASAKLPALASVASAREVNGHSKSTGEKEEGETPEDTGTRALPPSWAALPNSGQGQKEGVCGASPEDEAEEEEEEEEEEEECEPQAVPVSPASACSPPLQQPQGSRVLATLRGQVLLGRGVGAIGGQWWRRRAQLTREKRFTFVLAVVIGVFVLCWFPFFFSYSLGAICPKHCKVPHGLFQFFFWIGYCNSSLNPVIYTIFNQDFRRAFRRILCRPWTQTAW
Another data set concerns the target CYP2D6 (Homo sapiens, UniProt P10635). Description: Inhibition of CYP2D6 (unknown origin) at 10 uM relative to control. The format is ADME. The procedure, abridged:
as §1

Data set [4] in a line: Kinetic solubility of the compound in PBS at pH 7.4 measured after 2 hrs. It is filed as physicochemical. The settings on record: buffer, pH 7.4, 2 h.
In data set [5] the target is D(1A) dopamine receptor (Homo sapiens) (UniProt P21728). Description: Displacement of [3H]-SCH23390 from human dopamine D1 receptor transiently expressed in HEKT cell membranes at 10 uM incubated for 90 mins under dark condition by scintillation counting analysis relative to control. For orientation: Loss of bound radioactivity is the signal in a displacement assay; it reports binding, not function.

Data set [6] has as its target 5-hydroxytryptamine receptor 3A (Homo sapiens) (UniProt P46098). In words: Displacement of [3H]-LY278584 from human 5HT3R transiently expressed in HEKT cell membranes at 10 uM incubated for 90 mins under dark condition by scintillation counting analysis relative to control.
For data set [7], the target named is 5-hydroxytryptamine receptor 6 (Homo sapiens) (UniProt P50406). In words: Displacement of [3H]-LSD from human 5HT6 stably expressed in HEK cell membranes at 10 uM incubated for 90 mins under dark condition by scintillation counting analysis relative to control.
Sequence of 5-hydroxytryptamine receptor 6 (Homo sapiens) (P50406 whole entry): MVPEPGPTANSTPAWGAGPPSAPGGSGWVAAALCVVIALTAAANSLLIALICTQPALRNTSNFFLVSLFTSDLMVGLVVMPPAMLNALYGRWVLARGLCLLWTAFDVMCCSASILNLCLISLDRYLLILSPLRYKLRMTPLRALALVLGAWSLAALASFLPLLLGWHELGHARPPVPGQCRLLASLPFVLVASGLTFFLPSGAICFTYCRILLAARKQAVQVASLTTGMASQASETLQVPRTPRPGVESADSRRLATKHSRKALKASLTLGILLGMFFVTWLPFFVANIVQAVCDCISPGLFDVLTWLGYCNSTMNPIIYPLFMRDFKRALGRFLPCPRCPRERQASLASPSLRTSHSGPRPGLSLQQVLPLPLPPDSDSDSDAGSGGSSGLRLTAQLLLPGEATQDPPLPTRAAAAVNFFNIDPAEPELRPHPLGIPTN
Data set [8] has as its target Kappa-type opioid receptor (Homo sapiens) (UniProt P41145). Description: Displacement of [3H]-U69593 from kappa opioid receptor (unknown origin) at 10 uM incubated for 90 mins under dark condition by scintillation counting analysis relative to control.
Data set [9] has as its target D(3) dopamine receptor (Homo sapiens) (UniProt P35462). In words: Displacement of [3H]-N-methylspiperone from dopamine D3 receptor (unknown origin) at 10 uM incubated for 90 mins under dark condition by scintillation counting analysis relative to control.
In a further data set the target is CYP2C9 (Homo sapiens, UniProt P11712). Description: Inhibition of CYP2C9 (unknown origin) at 10 uM relative to control. The format is ADME. In outline:
as §1

The target in data set [10] is 5-hydroxytryptamine receptor 1A (Homo sapiens) (UniProt P08908). In words: Displacement of [3H]-8-OH-DPAT from human 5HT1A stably expressed in CHO cell membranes at 10 uM incubated for 90 mins under dark condition by scintillation counting analysis relative to control.
Data set [11] deals with Beta-1 adrenergic receptor (Homo sapiens) (UniProt P08588). In words: Displacement of [125I]-pindolol from human beta1 adrenergic receptor expressed in CHO FLp-In cell membranes at 10 uM incubated for 90 mins under dark condition by scintillation counting analysis relative to control.
Sequence of Beta-1 adrenergic receptor (Homo sapiens) (P08588 whole entry, looked up): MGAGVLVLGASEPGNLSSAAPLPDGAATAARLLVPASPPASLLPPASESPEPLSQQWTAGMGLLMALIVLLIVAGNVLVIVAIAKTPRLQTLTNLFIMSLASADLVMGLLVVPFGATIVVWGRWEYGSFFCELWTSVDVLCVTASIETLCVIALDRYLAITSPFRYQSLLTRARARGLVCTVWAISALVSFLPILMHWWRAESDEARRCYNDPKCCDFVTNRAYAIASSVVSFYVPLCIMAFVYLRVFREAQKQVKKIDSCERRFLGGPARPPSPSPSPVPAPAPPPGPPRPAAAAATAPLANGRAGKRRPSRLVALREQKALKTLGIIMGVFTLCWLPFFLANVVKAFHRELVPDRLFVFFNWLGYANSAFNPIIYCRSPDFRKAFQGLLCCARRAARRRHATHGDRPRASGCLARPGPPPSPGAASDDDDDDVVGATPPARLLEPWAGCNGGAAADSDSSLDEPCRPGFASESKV
In a further data set the target is 5-HT2B receptor (Homo sapiens, UniProt P41595). Description: Displacement of [3H]-LSD from human 5HT2B stably expressed in HEK cell membranes at 10 uM incubated for 90 mins under dark condition by scintillation counting analysis relative to control. As to conditions: membranes of HEK cells stably expressing human 5HT2B, probe [3H]-LSD.
Sequence of 5-HT2B receptor (P41595 whole entry): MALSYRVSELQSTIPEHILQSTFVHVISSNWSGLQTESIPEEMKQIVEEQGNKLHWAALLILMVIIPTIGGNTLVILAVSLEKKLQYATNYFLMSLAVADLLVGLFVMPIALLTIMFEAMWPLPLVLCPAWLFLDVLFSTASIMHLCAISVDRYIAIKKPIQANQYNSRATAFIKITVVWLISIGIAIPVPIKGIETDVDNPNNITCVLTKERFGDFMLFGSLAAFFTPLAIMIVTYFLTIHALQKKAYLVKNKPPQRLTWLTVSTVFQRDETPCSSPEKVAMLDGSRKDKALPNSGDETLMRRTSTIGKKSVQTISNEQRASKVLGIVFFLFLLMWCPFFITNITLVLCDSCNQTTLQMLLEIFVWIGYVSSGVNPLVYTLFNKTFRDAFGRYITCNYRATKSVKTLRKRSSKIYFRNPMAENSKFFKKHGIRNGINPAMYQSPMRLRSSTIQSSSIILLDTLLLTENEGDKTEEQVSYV
The target in data set [12] is 5-hydroxytryptamine receptor 1E (Homo sapiens) (UniProt P28566). In words: Displacement of [3H]-5-HT from human 5HT1E stably expressed in HEK cell membranes at 10 uM incubated for 90 mins under dark condition by scintillation counting analysis relative to control.
Data set [13] in a line: Half life in rat liver microsomes at 10 uM in presence of NADPH. It is filed as ADME, Microsome. On the technique in general: Microsomes from liver hold many membrane-bound enzymes, among them those of drug oxidation.
Data set [14] has as its target Sodium-dependent dopamine transporter (Homo sapiens) (UniProt Q01959). In words: Displacement of [3H]-WIN35428 from human DAT expressed in HEK cell membranes at 10 uM incubated for 90 mins under dark condition by scintillation counting analysis relative to control.
Data set [15] in a line: Cmax in Sprague-Dawley rat at 20 mg/kg, po. The format is ADME, organism-based. Also on record: dose 20 mg/kg, route oral. The settings on record: in vivo. In outline:
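Male Sprague-Dawley rats, 200–250 g, n = 3/group, randomly assigned; dosed 10 mg/kg iv or 20 mg/kg po in 10% DMSO:90% HP-β-CD. Retro-orbital blood sampled predose and 0.08 (iv only), 0.25, 0.5, 1, 2, 4, 8, 24 h. Noncompartmental analysis; Cmax read directly from plasma concentration–time plot; mean ± SEM.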

The next data set deals with 5-HT2A receptor (Homo sapiens, UniProt P28223). In words: Displacement of [3H]-ketanserin from 5HT2A (unknown origin) at 10 uM incubated for 90 mins under dark condition by scintillation counting analysis relative to control. As to conditions: probe [3H]-ketanserin.
Data set [16] is described as follows: Apparent permeability across basolateral to apical side in MDCK-MDR1 cells. It is filed as ADME, cell-based, Canis lupus familiaris. As to conditions: dog.
For another data set, the target named is CYP1A2 (Homo sapiens, UniProt P05177). Description: Inhibition of CYP1A2 (unknown origin) at 10 uM relative to control. It is filed as ADME. In outline:
as §1

A short description of data set [17]: AUC (0 to infinity) in Sprague-Dawley rat at 20 mg/kg, po. Also on record: dose 20 mg/kg, time infinity, route oral. It is filed as ADME, organism-based. As to conditions: in vivo.

Sequence of Sodium-dependent dopamine transporter (Homo sapiens) (Q01959 whole entry): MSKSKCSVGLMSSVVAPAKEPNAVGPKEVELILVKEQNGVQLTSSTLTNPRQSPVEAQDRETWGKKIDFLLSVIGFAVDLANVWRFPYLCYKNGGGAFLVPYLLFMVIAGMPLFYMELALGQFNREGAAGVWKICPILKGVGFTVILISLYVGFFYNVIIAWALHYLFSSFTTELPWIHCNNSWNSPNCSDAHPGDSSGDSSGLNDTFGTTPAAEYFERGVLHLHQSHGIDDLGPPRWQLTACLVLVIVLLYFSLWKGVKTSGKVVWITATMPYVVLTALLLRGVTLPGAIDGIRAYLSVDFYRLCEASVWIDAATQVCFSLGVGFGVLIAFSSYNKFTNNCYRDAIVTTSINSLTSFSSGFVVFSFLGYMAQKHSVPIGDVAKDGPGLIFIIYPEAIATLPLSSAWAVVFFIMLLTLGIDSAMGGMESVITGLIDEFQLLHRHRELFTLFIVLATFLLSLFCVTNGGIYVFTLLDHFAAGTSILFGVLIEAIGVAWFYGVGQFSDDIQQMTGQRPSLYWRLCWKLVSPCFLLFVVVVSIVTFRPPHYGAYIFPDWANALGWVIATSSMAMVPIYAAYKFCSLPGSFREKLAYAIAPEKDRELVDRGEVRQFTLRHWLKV
Sequence of CYP3A4 (P08684 whole entry, canonical isoform): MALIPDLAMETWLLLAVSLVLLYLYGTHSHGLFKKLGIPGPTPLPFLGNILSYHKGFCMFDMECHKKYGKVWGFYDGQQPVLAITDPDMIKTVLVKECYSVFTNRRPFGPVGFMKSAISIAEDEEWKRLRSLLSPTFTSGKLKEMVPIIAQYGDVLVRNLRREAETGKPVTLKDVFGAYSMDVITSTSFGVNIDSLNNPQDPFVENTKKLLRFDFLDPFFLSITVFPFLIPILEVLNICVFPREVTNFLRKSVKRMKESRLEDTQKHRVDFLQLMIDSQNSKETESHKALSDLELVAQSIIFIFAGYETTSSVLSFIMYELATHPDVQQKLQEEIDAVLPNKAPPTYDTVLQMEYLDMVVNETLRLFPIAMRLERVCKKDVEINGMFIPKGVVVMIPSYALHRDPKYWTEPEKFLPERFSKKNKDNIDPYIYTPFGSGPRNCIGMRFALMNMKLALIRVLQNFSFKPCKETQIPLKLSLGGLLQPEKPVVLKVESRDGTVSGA
Sequence of Kappa-type opioid receptor (Homo sapiens) (P41145 whole entry): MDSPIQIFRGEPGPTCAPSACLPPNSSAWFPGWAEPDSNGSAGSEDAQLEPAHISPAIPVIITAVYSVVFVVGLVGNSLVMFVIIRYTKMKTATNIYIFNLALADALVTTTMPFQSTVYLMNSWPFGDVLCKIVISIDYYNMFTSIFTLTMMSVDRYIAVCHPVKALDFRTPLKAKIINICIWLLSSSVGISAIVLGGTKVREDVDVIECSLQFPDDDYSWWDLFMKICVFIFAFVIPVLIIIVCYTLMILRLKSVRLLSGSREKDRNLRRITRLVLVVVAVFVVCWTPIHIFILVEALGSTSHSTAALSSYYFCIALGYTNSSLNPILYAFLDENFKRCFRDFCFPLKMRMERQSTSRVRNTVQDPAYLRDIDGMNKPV
Sequence of CYP2C9 (P11712 whole entry): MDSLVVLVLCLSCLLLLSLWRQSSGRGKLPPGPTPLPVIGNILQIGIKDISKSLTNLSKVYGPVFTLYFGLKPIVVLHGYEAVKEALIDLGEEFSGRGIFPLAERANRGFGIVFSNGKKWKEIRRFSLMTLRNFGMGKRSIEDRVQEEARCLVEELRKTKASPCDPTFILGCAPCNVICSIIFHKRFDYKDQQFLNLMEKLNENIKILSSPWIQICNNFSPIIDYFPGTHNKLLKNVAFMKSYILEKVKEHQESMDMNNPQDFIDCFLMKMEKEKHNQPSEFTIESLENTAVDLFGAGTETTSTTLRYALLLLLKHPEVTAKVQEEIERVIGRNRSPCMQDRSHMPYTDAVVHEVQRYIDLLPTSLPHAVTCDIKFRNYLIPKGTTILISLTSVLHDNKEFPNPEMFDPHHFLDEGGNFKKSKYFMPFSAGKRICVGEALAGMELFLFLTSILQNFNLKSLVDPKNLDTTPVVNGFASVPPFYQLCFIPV
Sequence of CYP1A2 (P05177 whole entry): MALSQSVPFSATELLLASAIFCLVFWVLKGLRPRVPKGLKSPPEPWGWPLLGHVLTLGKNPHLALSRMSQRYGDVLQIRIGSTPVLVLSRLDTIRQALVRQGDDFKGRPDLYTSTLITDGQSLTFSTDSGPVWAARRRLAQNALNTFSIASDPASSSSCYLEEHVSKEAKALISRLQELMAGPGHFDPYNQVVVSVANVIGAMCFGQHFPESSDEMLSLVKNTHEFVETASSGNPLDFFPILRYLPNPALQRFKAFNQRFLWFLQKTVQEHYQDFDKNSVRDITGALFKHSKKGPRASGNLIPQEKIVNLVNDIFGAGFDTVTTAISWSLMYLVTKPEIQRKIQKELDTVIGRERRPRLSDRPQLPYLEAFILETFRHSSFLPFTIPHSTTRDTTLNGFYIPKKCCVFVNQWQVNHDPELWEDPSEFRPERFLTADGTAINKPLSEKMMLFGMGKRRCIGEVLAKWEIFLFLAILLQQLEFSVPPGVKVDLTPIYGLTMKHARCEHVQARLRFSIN

Turning to `O=C(NC[C@H](O)CO)[C@@H]1C[C@H](c2ccccc2)CCN1` (mixture of isomers), the inhibition (in general, the change of the read-out against control, counted positive when it falls) at 10 µM against CYP3A4 stood at 0%; at CYP2D6, 1.9%; against CYP2C9 it was 0%; against CYP1A2, 11.8%. The inhibition in [1] was -9.3%; in [3], 14.5%; in data set [5], 9.7%; in data set [6] it was 22.3%; in data set [7], 2.5%; in data set [8] it was 13.4%. Besides, the inhibition in [9] was 19.4%; in data set [10], 28.4%; in data set [11], -7.7%; in [12], 6.3%; in data set [14], 40.8%. For the same compound, the Fu in data set [2] turned out to be 66%. For the same compound, the Kinetic_solubility in data set [4] was over 100 µM. Also, the inhibition at 1.5 h, 10 µM is -7.2% at 5-HT2B receptor and -4.3% on 5-HT2A receptor. The t1/2 in [13] was over 4 h. Moreover, the Cmax (commonly the maximum level reached in the sampled fluid or tissue) in [15] stood at 411.3 ng/mL. Besides, the Papp – broadly, the rate of passage across a membrane or cell layer, normalised by area and donor concentration – in [16] turned out to be 1.3 ×10⁻⁶ cm/s. Also, in [17], the AUC (in general, concentration integrated over time) came out at 2244.7 ng·h/mL.

The values above are taken from ChEMBL document CHEMBL4622923, “Discovery of 4-Phenylpiperidine-2-Carboxamide Analogues as Serotonin 5-HT2C Receptor-Positive Allosteric Modulators with Enhanced Drug-like Properties” (J Med Chem, 2020).
